Experimental findings from ChEMBL document CHEMBL3397043, “Synthesis, anticandidal activity of N(3)-(4-methoxyfumaroyl)-(S)-2,3-diaminopropanoic amide derivatives--novel inhibitors of glucosamine-6-phosphate synthase” (Eur J Med Chem, 2015) are described below.

One experiment concerns Bacillus subtilis. Kind of experiment: Antimicrobial activity against Bacillus subtilis ATCC 9372 assessed as growth inhibition serial 2-fold dilution microtitre plate method. Format: functional. A digest of the protocol:
(§1)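 Bacterial MIC in Mueller Hinton Broth 2 (acid casein hydrolysate, beef extract, starch), pH 7.3. Growth was compared with control cultures and read on a microplate reader.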

For experiment [1], the system named is Staphylococcus epidermidis. Put plainly: Antimicrobial activity against Staphylococcus epidermidis PCM 2118 assessed as growth inhibition serial 2-fold dilution microtitre plate method. Format: functional. A digest of the protocol:
as §1

A further experiment relates to Escherichia coli. Put plainly: Antimicrobial activity against Escherichia coli PCM 2560 assessed as growth inhibition serial 2-fold dilution microtitre plate method. Format: functional. The method in brief: as §1
Another experiment concerns Staphylococcus aureus. Put plainly: Antimicrobial activity against Staphylococcus aureus ATCC 29213 assessed as growth inhibition serial 2-fold dilution microtitre plate method. Format: functional. The method in brief:
as §1

The subject of a further experiment is Candida parapsilosis. Kind of experiment: Antimicrobial activity against Candida parapsilosis DSM 5784 assessed as growth inhibition serial 2-fold dilution microtitre plate method. Format: functional. Particulars: Lodderomyces parapsilosis. The method in brief:
(§2)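 MIC by serial 2-fold broth dilution in microtitre plates. Medium was YNB with ammonium sulfate as nitrogen source, pH 5.0. Growth was compared with control cultures and read on a microplate reader.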

The next experiment has as its system Nakaseomyces glabratus. Put plainly: Antimicrobial activity against Candida glabrata DSM 11226 assessed as growth inhibition serial 2-fold dilution microtitre plate method. Format: functional. A digest of the protocol:
as §2

A further experiment relates to Candida albicans. Kind of experiment: Antimicrobial activity against Candida albicans ATCC 10231 assessed as growth inhibition serial 2-fold dilution microtitre plate method. Format: functional. The method in brief: as §2
The test system of the next experiment is Pseudomonas aeruginosa. Kind of experiment: Antimicrobial activity against Pseudomonas aeruginosa ATCC 2756 assessed as growth inhibition serial 2-fold dilution microtitre plate method. Format: functional. The method in brief: as §1
Experiment [2] is described as follows: Binding affinity to immobilized artificial membrane PC DD2 (unknown origin) by UV/Vis detector model. The method in brief:
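HPLC on an IAM PC DD2 column (3 cm × 4.6 mm, 300 Å pores). Mobile phase 0.1 M phosphate buffer pH 7.2 at 1 mL/min, UV detection at 254 nm. Dead time t0 taken from citric acid retention. Capacity factor k'IAM = (tr − t0)/t0, reported as log k'IAM.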

Experiment [3] can be described thus: Inhibition of Candida albicans glucosamine-6-phosphate synthase assessed as glucosamine-6-phosphate by Elson-Morgan method. A digest of the protocol: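 Enzyme source: cell-free extract of C. albicans GlcN-6-P synthase overproduced in E. coli. Incubated 37 °C for 30 min, stopped by 100 °C for 1 min. GlcN-6-P measured by modified Elson-Morgan. IC50 is the concentration giving 50% inhibition.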

One may read the MIC as the lowest concentration that inhibits growth of the organism. By IC50 is commonly meant the midpoint of a concentration-inhibition curve. Take `CNC(=O)[C@@H](N)CNC(=O)/C=C/C(=O)OC.Cl`: the minimal inhibitory concentration (MIC) (with Bacillus subtilis; in experiment [1]; with Escherichia coli; in the experiment with Staphylococcus aureus; in the experiment on Candida parapsilosis; in the experiment on Nakaseomyces glabratus) was over 1020 µg/mL each time. In addition, the figures for the MIC in the experiment with Candida albicans and in the experiment with Pseudomonas aeruginosa were 32 µg/mL and over 1020 µg/mL, respectively. The log K in experiment [2] is -0.193. Further, the IC50 in experiment [3] came out at 127 µM.
As for `COC(=O)/C=C/C(=O)NC[C@H](N)C(=O)O`, the MIC (in the experiment on Bacillus subtilis; in [1]; with Escherichia coli; in the experiment with Staphylococcus aureus; in the experiment with Candida parapsilosis; with Nakaseomyces glabratus) was over 2000 µg/mL in each case. The MIC in the experiment on Candida albicans and with Pseudomonas aeruginosa was over 2000 µg/mL each time. Also, the log K in experiment [2] was -0.812. Besides, in experiment [3], the IC50 was found to be 4.03 µM.
Turning to `COC(=O)/C=C/C(=O)NC[C@H](N)C(N)=O.Cl`, the MIC (in the experiment with Bacillus subtilis; in experiment [1]; with Escherichia coli; in the experiment on Staphylococcus aureus; with Candida parapsilosis; with Nakaseomyces glabratus) was over 1020 µg/mL each time. Further, the MIC in the experiment on Candida albicans was 4 µg/mL; in the experiment with Pseudomonas aeruginosa, over 1020 µg/mL. This compound also returned a log K in experiment [2] of -0.362. The IC50 in experiment [3] is 80.7 µM.
For `COC(=O)/C=C/C(=O)NC[C@H](N)C(=O)N(C)C.Cl`, the MIC (in the experiment with Bacillus subtilis; in experiment [1]; in the experiment on Escherichia coli; in the experiment on Staphylococcus aureus; in the experiment with Candida parapsilosis; in the experiment with Nakaseomyces glabratus) was over 1020 µg/mL in each case. In addition, the MIC was 512 µg/mL with Candida albicans and over 1020 µg/mL with Pseudomonas aeruginosa. The log K in experiment [2] was 0.118. In [3], the 50% inhibitory concentration (IC50) was determined as 2890 µM.
